Measured values: paper PMC12278411 (Acta Pharmaceutica Sinica. B, 2025)

Legend:
[1] = biological target: RIPK2 (h) (Homo sapiens, UniProt O43353); test: RIPK2 kinase assay; type: biochemical
[2] = biological target: T1, RIPK1 (Homo sapiens, UniProt Q13546); test: RIPK1 kinase assay; type: biochemical
T1 sequence (Q13546 1-671): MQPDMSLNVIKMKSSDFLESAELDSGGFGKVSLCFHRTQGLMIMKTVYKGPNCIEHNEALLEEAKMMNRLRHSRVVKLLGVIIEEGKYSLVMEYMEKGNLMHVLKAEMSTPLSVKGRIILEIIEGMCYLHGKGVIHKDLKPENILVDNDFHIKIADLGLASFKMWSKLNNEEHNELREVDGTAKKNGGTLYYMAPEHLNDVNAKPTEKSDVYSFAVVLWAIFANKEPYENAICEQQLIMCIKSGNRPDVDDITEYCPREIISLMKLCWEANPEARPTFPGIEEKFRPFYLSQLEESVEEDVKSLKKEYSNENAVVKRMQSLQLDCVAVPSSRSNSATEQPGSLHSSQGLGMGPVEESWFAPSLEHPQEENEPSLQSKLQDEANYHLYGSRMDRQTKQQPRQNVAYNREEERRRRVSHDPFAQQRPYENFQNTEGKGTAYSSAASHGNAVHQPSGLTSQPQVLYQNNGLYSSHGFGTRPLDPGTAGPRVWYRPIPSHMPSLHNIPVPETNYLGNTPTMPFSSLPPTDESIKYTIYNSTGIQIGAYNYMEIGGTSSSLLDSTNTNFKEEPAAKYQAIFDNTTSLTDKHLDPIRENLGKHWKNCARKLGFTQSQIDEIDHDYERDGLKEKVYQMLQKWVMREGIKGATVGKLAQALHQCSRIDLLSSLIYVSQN

[3] = Plasma exposure test, oral 10 mg/kg; type: in vivo; conditions: 10 mg/kg p.o., BALB/c mice
Method in brief: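 Test compound in saline with 2.5% DMSO, given orally at 10 mg/kg to BALB/c mice (20–22 g), n = 3. Blood drawn at 0.5, 2 and 6 h after dosing, centrifuged to obtain plasma. Proteins precipitated with acetonitrile containing SAHA internal standard, centrifuged again; supernatant concentrations quantified by LC–MS/MS.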

[4] = Pharmacokinetic study in mice, i.v. and p.o.; type: in vivo; conditions: BALB/c, mouse, plasma, 10 mg/kg
[5] = tested on: APAP-induced ALI (650 mg/kg APAP); test: Survival period in APAP-induced acute liver injury; type: in vivo, C57BL/6 mice; conditions: APAP 650 mg/kg, 96 h observation
Method in brief: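 Male C57BL/6 mice (24–25 g), fasted 16 h with free water, randomised 10 per group. APAP 650 mg/kg i.p., immediately followed by oral test compound (5, 10 or 20 mg/kg; reference groups NAC 30 mg/kg or a RIPK2 inhibitor 10 mg/kg). A second dose was given 12 h after induction. Saline controls included. Survival followed over 96 h.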

[6] = Metabolic stability assay in human liver microsome; type: in vitro ADME

Sequence of RIPK2 (h) (O43353 whole entry): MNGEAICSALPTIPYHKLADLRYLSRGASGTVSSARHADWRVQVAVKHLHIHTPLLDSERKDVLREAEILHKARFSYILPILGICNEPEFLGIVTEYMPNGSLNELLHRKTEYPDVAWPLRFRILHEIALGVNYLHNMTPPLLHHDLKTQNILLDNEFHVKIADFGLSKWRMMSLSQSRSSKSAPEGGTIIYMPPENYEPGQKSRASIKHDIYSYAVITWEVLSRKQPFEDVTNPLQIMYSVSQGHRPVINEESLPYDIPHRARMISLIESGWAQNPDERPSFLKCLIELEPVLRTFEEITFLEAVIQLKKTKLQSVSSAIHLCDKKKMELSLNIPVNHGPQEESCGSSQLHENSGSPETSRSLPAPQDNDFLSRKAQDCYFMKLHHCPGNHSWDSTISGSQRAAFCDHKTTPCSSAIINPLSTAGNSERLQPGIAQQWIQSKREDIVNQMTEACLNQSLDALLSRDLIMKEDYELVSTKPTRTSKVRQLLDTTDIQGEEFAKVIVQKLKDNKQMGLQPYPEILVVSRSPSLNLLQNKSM

For `CC(C)(C)S(=O)(=O)c1cc2c(Nc3ccc4scnc4c3)ncnc2cc1OCCOP(=O)(O)O` [GSK2983559, 2-((4-(benzo[d]thiazol-5-ylamino)-6-(tert-butylsulfonyl)quinazolin-7-yl)oxy)ethyl dihydrogen phosphate], the IC50 [1] was 7 nM, the IC50 [2] was > 30000 nM and the “Plasma concentration 0.5 h” value ([3]; 0.5 h) was 1154 ± 125 ng/mL. The “Plasma concentration 2 h” value ([3]; 2 h) was 145 ± 42 ng/mL, the “Plasma concentration 6 h” value ([3]; 6 h) was 21 ± 11 ng/mL and the AUC(0-t) ([4]; iv) was 3780 ± 255 ng·h/mL. For the same compound, the Cmax ([4]; iv) was 5680 ± 521 ng/mL, the Vd ([4]; iv) was 9.46 ± 4.13 L/kg and the clearance ([4]; iv) was 44.3 mL/min/kg. The half-life ([4]; iv) was 2.42 ± 0.86 h, the AUC(0-t) ([4]; po) was 3120 ± 1060 ng·h/mL and the Cmax ([4]; po) was 2620 ± 413 ng/mL. For the same compound, the bioavailability ([4]; po) was 82.7%, the half-life ([4]; po) was 2.74 ± 0.25 h and the survival of mice [5] was “significantly prolong the survival”.
In the case of `CC(=O)N[C@@H](CS)C(=O)O` [NAC, N-acetylcysteine], the survival of mice [5] is reported as “only deferred the time of mortality”.
With `Fc1cc2scnc2cc1Nc1ncnc2sc(C3=CCNCC3)cc12` [RP1, N-(6-fluorobenzo[d]thiazol-5-yl)-6-(1,2,3,6-tetrahydropyridin-4-yl)thieno[2,3-d]pyrimidin-4-amine] the IC50 [1] was 9 nM, the “RIPK1 Percentage%@1 μmol/L” value ([2]; active RIPK1 activity relative to control, 1 μmol/L) was 99 ± 2% and the CL ([6]; human liver microsomes, 1 μmol/L) was <12 mL/min/g·protein. For the same compound, the half-life at 1 μmol/L ([6]; human, pooled liver microsomes) was > 2 h.
